One assay deals with Vero. Briefly: Cytotoxicity against african green monkey Vero cells after 72 hrs by MTT assay. The class given is cell-based, Chlorocebus sabaeus.
Assay [1] deals with SF-268. In words: Cytotoxicity against human SF268 cells at 20 ug/ml after 48 hrs by SRB assay. The class given is functional. The method in brief:
(§1)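 MCF7, NCI-H460 and SF-268 cells were kept in RPMI-1640 with 5% fetal bovine serum, then seeded and preincubated in microtiter plates. Compound was added at two fixed concentrations and incubated for 48 h. The endpoint was sulforhodamine B protein staining, reported as percent growth of treated cells relative to untreated controls.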
(In SRB staining, fixed cells bind dye roughly in proportion to their protein.)

Assay [2] relates to MCF7. In words: Cytotoxicity against human MCF7 cells at 4 ug/ml after 48 hrs by SRB assay. The assay is classed as functional. The method in brief: as §1
A short description of assay [3]: Selectivity index, ratio of IC50 for african green monkey Vero cells to MIC for Mycobacterial tuberculosis H37Rv ATCC 27294. The assay is classed as functional. In a few lines:
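SI calculated as IC50/MIC, where MIC (H37Rv, Alamar Blue microdilution in BACTEC 12B medium) is the lowest concentration cutting fluorescence 90% versus controls.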

The test system of assay [4] is Mycobacterium tuberculosis. Briefly: Antitubercular activity against Mycobacterium tuberculosis H37Rv ATCC 27294 by microplate Alamar blue assay. The assay is classed as functional. In a few lines:
(§2)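 M. tuberculosis H37Rv (ATCC 27294) in BACTEC 12B medium; broth microdilution, Microplate Alamar Blue readout. MIC taken as lowest concentration giving 90% reduction in fluorescence versus controls.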
On the technique in general: The colour change of resazurin is a common sign of viable cells or microbes.

Assay [5] concerns NCI-H460. In words: Cytotoxicity against human NCI-H460 cells at 4 ug/ml after 48 hrs by SRB assay. The assay is classed as functional. In a few lines:
as §1

The test system of assay [6] is MCF7. In words: Cytotoxicity against human MCF7 cells at 20 ug/ml after 48 hrs by SRB assay. The class given is functional. The method in brief:
as §1

Assay [7] relates to NCI-H460. Briefly: Cytotoxicity against human NCI-H460 cells at 20 ug/ml after 48 hrs by SRB assay. The class given is functional. In a few lines: as §1
The test system of assay [8] is SF-268. Briefly: Cytotoxicity against human SF268 cells at 4 ug/ml after 48 hrs by SRB assay. The class given is functional. In a few lines: as §1
For assay [9], the system named is Mycobacterium tuberculosis. Briefly: Antitubercular activity against Mycobacterium tuberculosis H37Rv ATCC 27294 at <0.2 ug/ml by microplate Alamar blue assay. The class given is functional. In a few lines: as §2

In brackets after ≈: the same amount, converted by molar mass.

In general, IC50 refers to the concentration that gives 50% inhibition. In general, MIC refers to the lowest concentration found to suppress growth. `c1ccc(Nc2c3ccccc3nc3oc4ccccc4c23)cc1`: in the assay on Vero, the IC50 was 6.14 µg/mL (≈ 19.8 µM). Moreover, the Activity in the assay with SF-268 [1] is 76%; with MCF7 [2], 118%; in the assay on NCI-H460 [5], 104%; with MCF7 [6], 44%; in the assay on NCI-H460 [7] it was 53%; in the assay on SF-268 [8], 118%. Further, in assay [3], the “Selectivity Index” value came out at 1.15. In assay [4], this compound registered an MIC of 5.35 µg/mL (≈ 17.2 µM).
With `CCOc1c2ccccc2nc2oc3ccccc3c12`, the IC50 with Vero came to 10.34 µg/mL (≈ 39.3 µM). For the same compound, the Activity amounted to 90% in the assay on SF-268 [1]; 99% with MCF7 [2]; 92% in the assay on NCI-H460 [5]; 77% in the assay with MCF7 [6]; 84% in the assay on NCI-H460 [7]; 86% with SF-268 [8]. Besides, the “Selectivity Index” value in [3] is reported as 7.18. In addition, the MIC in assay [4] worked out at 1.44 µg/mL (≈ 5.47 µM).
Consider `CC(=O)c1ccc(Nc2c3ccccc3nc3oc4ccccc4c23)cc1`, for which the Activity with SF-268 [1] turned out to be 63%; with MCF7 [2] it was 106%; in the assay on NCI-H460 [5], 64%; in the assay with MCF7 [6], 49%; with NCI-H460 [7], 20%; in the assay with SF-268 [8] it was 109%. Further, the MIC in assay [4] came out at 14.6 µg/mL (≈ 41.3 µM).
As for `COc1ccc(Nc2c3ccccc3nc3oc4ccccc4c23)cc1`, in the assay with Vero, the IC50 turned out to be 3.63 µg/mL (≈ 10.7 µM). Further, the Activity with SF-268 [1] stood at 87%; in the assay on MCF7 [2] it was 109%; with NCI-H460 [5], 83%; in the assay on MCF7 [6], 35%; in the assay with NCI-H460 [7] it was 17%; in the assay on SF-268 [8] it was 111%. For the same compound, in assay [3], the “Selectivity Index” value is 1.38. In [4], this compound had an MIC of 2.63 µg/mL (≈ 7.73 µM).
With `CC(=O)c1ccc(Oc2c3ccccc3nc3oc4ccccc4c23)cc1`, the Activity is given as 100% in the assay with SF-268 [1]; 100% in the assay on MCF7 [2]; 104% in the assay with NCI-H460 [5]; 88% in the assay on MCF7 [6]; 62% in the assay with NCI-H460 [7]; 104% with SF-268 [8]. Also, the MIC in assay [4] is > 100 µg/mL.
Consider `Nc1c2ccccc2nc2oc3ccccc3c12`, for which the Activity in the assay with SF-268 [1] is 72%; in the assay on MCF7 [2], 114%; with NCI-H460 [5], 110%; in the assay on MCF7 [6] it was 113%; in the assay with NCI-H460 [7], 107%; with SF-268 [8], 84%. Further, the MIC in assay [4] was > 100 µg/mL.
In the assay on Vero, `CNc1c2ccccc2nc2oc3ccccc3c12` gave an IC50 of 5.55 µg/mL (≈ 22.4 µM). For the same compound, the Activity with SF-268 [1] is listed as 86%; in the assay on MCF7 [2], 100%; in the assay with NCI-H460 [5], 102%; in the assay with MCF7 [6], 99%; in the assay with NCI-H460 [7], 99%; in the assay with SF-268 [8], 98%. The “Selectivity Index” value in assay [3] was >27.75. In addition, the MIC in assay [4] is < 0.2 µg/mL.
On to `CN(C)c1c2ccccc2nc2oc3ccccc3c12`, for which the IC50 with Vero was > 30 µg/mL. The Activity was found to be 91% in the assay on SF-268 [1]; 87% with MCF7 [2]; 108% in the assay on NCI-H460 [5]; 48% in the assay with MCF7 [6]; 76% in the assay on NCI-H460 [7]; 102% in the assay with SF-268 [8]. Also, the “Selectivity Index” value in [3] was >150. The MIC in assay [4] was < 0.2 µg/mL.
The compound `COc1c2ccccc2nc2oc3ccccc3c12` returned an IC50 in the assay on Vero of 11.77 µg/mL (≈ 47.2 µM). For the same compound, the Activity in the assay with SF-268 [1] is 98%; with MCF7 [2], 102%; in the assay with NCI-H460 [5], 90%; with MCF7 [6], 92%; with NCI-H460 [7] it was 68%; with SF-268 [8] it was 98%. Also, in [9], the “inhibition (INH)” value was 99%. Besides, the “Selectivity Index” value in assay [3] is on record as >58.85. Besides, the MIC in [4] was < 0.2 µg/mL.
Take `COc1cccc(Nc2c3ccccc3nc3oc4ccccc4c23)c1`: the Activity in the assay on SF-268 [1] is reported as 60%; with MCF7 [2], 107%; in the assay with NCI-H460 [5] it was 99%; in the assay with MCF7 [6] it was 84%; in the assay on NCI-H460 [7] it was 46%; in the assay on SF-268 [8], 97%. The MIC in [4] came to 17.8 µg/mL (≈ 52.4 µM).
As for `c1ccc(Oc2c3ccccc3nc3oc4ccccc4c23)cc1`, the Activity with SF-268 [1] worked out at 108%; in the assay on MCF7 [2], 94%; with NCI-H460 [5], 99%; in the assay with MCF7 [6], 64%; in the assay with NCI-H460 [7] it was 91%; in the assay on SF-268 [8], 108%. In addition, in [4], the minimum inhibitory concentration (MIC) is > 100 µg/mL.
For the compound `CO[C@H]1/C=C/O[C@@]2(C)Oc3c(C)c(O)c4c(O)c(c(/C=N/N5CCN(C)CC5)c(O)c4c3C2=O)NC(=O)/C(C)=C\C=C\[C@H](C)[C@H](O)[C@@H](C)[C@@H](O)[C@@H](C)[C@H](OC(C)=O)[C@@H]1C` [RIFAMPIN], the IC50 in the assay on Vero was determined as 100 µg/mL (≈ 122 µM). Moreover, the “Selectivity Index” value in assay [3] came out at 400. The compound also yielded an MIC in assay [4] of 0.125 µg/mL (≈ 0.152 µM).

The record behind these values is ChEMBL document CHEMBL1154715, “Identification of benzofuro[2,3-b]quinoline derivatives as a new class of antituberculosis agents” (Eur J Med Chem, 2010).
